Source: ChEMBL document CHEMBL1811839, “Lindenane disesquiterpenoids with anti-HIV-1 activity from Chloranthus japonicus” (J Nat Prod, 2011)

Columns and labels:
[1] = Therapeutic index, ratio of CC50 for against human C8166 cells to EC50 for HIV-1; type: cell-based; conditions: read-out: Ratio CC50/EC50
[2] = Cytotoxicity against human C8166 cells by MTT assay; type: cell-based
How it was run: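 MTT assay on C8166 cells yielding CC50.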

[3] = test system: Human immunodeficiency virus 1; experiment: (§1) Antiviral activity against Human immunodeficiency virus 1 NL 4.3 harboring reverse transcriptase Y181C mutant pseudotyped with VSV-G envelope co-transfected with luciferase gene infected in 293T cells assessed as inhibition of HIV1 replication administered 15 mins prior to infection measured after 48 hrs post infection by luciferase assay; type: functional, organism-based; conditions: Human immunodeficiency virus 1, NL 4.3, HEK-293T
How it was run: (§2)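 VSV-G plasmid co-transfected with env-deficient pNL4-3.luc.R-E vector (wild-type, RT-K103N or RT-Y181C) into 293T cells by modified Ca3(PO4)2 method; medium changed 16 h post-transfection; virion supernatant harvested 48 h, 0.45 μm filtered, p24 ELISA-quantified and diluted to 0.2 ng p24/mL. Target 293T cells plated 6 × 10^4/well a day before; compounds in DMSO added 15 min before infection; luciferase in lysates read 48 h post-infection; EFV positive control.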

[4] = test system: Human immunodeficiency virus 1; experiment: as §1, with “K103N” for “Y181C”; type: functional, organism-based; conditions: Human immunodeficiency virus 1, NL 4.3, HEK-293T; how it was run: as §2
[5] = test system: Human immunodeficiency virus 1; experiment: Antiviral activity against wild type Human immunodeficiency virus 1 NL 4.3 pseudotyped with VSV-G envelope co-transfected with luciferase gene infected in human 293T cells assessed as inhibition of HIV1 replication administered 15 mins prior to infection measured after 48 hrs post infection by luciferase assay; type: functional, organism-based; conditions: Human immunodeficiency virus 1, NL 4.3, HEK-293T; how it was run: as §2
[6] = test system: Human immunodeficiency virus 1; experiment: Antiviral activity against Human immunodeficiency virus 1 assessed as inhibition of virus-induced cytopathic effects by cell based assay; type: functional, organism-based
How it was run: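 HIV-1 cytopathic-effect inhibition assay yielding EC50; AZT positive control.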

COC(=O)/C(C)=C1\C(=O)[C@H](O)[C@]2(C)C3=C(C[C@@H]4[C@]5(OC(=O)C6=C5C[C@H]5[C@](O)(COC(=O)/C=C(\C)COC(=O)CCC(=O)OC6)[C@H]6C[C@H]6[C@]45C)[C@H]31)[C@H]1C[C@H]12 [SHIZUKAOL F]
selectivity ratio [1]: 10.9
CC50 [2]: 47 nM
EC50 [3]: 4050 nM
EC50 [4]: 3390 nM
EC50 [5]: 110 nM
EC50 [6]: 4.3 nM

O=C1Nc2ccc(Cl)cc2[C@@](C#CC2CC2)(C(F)(F)F)O1 [EFAVIRENZ]
EC50 [3]: 2 nM
EC50 [4]: 24 nM

COC(=O)/C(C)=C1\C(=O)[C@H](O)[C@]2(C)C3=C(C[C@@H]4[C@]5(OC(=O)C6=C5C[C@H]5[C@](O)(COC(=O)/C(C)=C/COC(=O)CCC(=O)OC6)[C@H]6C[C@H]6[C@]45C)[C@H]31)[C@H]1C[C@H]12 [SHIZUKAOL B]
selectivity ratio [1]: 14.4
CC50 [2]: 20 nM
EC50 [3]: 500 nM
EC50 [4]: 470 nM
EC50 [5]: 220 nM
EC50 [6]: 1.4 nM

COC(=O)/C(C)=C1\C(=O)[C@H](O)[C@]2(C)C3=C(C[C@@H]4[C@]5(OC(=O)C6=C5C[C@H]5[C@](O)(COC(=O)/C=C(\C)COC(=O)[C@@H](O)CC(=O)OC6)[C@H]6C[C@H]6[C@]45C)[C@H]31)[C@H]1C[C@H]12 [SHIZUKAOL H]
selectivity ratio [1]: 6.67
CC50 [2]: 22 nM
EC50 [3]: 860 nM
EC50 [4]: 2350 nM
EC50 [5]: 830 nM
EC50 [6]: 3.3 nM

C/C=C(\C)C(=O)OCC1=C2C[C@H]3[C@H](O)[C@H]4C[C@H]4[C@]3(C)[C@@H]3C[C@@]4(O)C5=C(/C(=C(/C)C(=O)OC)C(=O)[C@H](O)[C@@]5(C)[C@@H]5C[C@@H]54)[C@]23OC1=O [SHIZUKAOL C]
selectivity ratio [1]: 5.56
CC50 [2]: 89 nM
EC50 [3]: 1000 nM
EC50 [4]: 1360 nM
EC50 [5]: 980 nM
EC50 [6]: 16 nM

Cc1cn([C@H]2C[C@H](N=[N+]=[N-])[C@@H](CO)O2)c(=O)[nH]c1=O [ZIDOVUDINE]
selectivity ratio [1]: 1.02e+06
